# From ChEMBL document CHEMBL2434844, “Synthesis, antimicrobial, antioxidant activities of novel 6-aryl-5-cyano thiouracil derivatives” (Eur J Med Chem, 2013)
# The source made the active and inactive calls. The rule behind the calls is not given here.
# Experiments:
# Bacillus cereus [1] = assay: Antibacterial activity against Bacillus cereus ATCC 14579 at 10 mg/disc after 48 hrs by disc-diffusion method; assay type: functional
# Method in brief: (§1)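 Disc diffusion per Bauer method under NCCLS conditions on nutrient agar/Mueller-Hinton agar. Compound dissolved in sterile DMSO at 10 mg/mL, filtered 0.2 µm, stored frozen at -15 °C; 10 mg/disc in DMSO applied. DMSO control. Inhibition zone diameter measured in mm after 48 h incubation at 28 °C.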
# Candida albicans [2] = assay: Antifungal activity against Candida albicans ATCC 26555 after 24 hrs by microdilution technique; assay type: functional
# Method in brief: (§2)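 MIC by agar microdilution on Mueller-Hinton agar per NCCLS 1997. Bacteria subcultured overnight at 37 °C on MHA, Candida on SDA at 35 °C for 24-48 h, each passaged at least twice. Incubated 37 °C in humid chamber, read after 24 h.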
# Staphylococcus aureus [3] = assay: Antibacterial activity against Staphylococcus aureus ATCC 12600 after 24 hrs by microdilution technique; assay type: functional; method in brief: as §2
# Escherichia coli [4] = assay: Antibacterial activity against Escherichia coli ATCC 11775 at 10 mg/disc after 48 hrs by disc-diffusion method; assay type: functional, DSM 30083 = JCM 1649; method in brief: as §1
# Aspergillus flavus [5] = assay: Antifungal activity against Aspergillus flavus ATCC 11495 at 10 mg/disc after 48 hrs by disc-diffusion method; assay type: functional; method in brief: as §1
# Staphylococcus aureus [6] = assay: Antibacterial activity against Staphylococcus aureus ATCC 12600 at 10 mg/disc after 48 hrs by disc-diffusion method; assay type: functional; method in brief: as §1
# Candida albicans [7] = assay: Antifungal activity against Candida albicans ATCC 26555 at 10 mg/disc after 48 hrs by disc-diffusion method; assay type: functional; method in brief: as §1
# [8] = tested on: Radical scavenging activity; assay: Antioxidant activity assessed as DPPH free radical scavenging activity after 20 mins by UV-visible spectrophotometric analysis; assay type: functional
# Method in brief: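 Kept in the dark at room temperature for 20 min, then absorbance read at 517 nm against DPPH blank, DMSO baseline. % scavenging = [(Ac−At)/Ac]×100; IC50 (µg/mL) from concentration plot; mean ± SEM, n=3, 8 replica each.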
# Aspergillus flavus [9] = assay: Antifungal activity against Aspergillus flavus ATCC 11495 after 24 hrs by microdilution technique; assay type: functional
# Escherichia coli [10] = assay: Antibacterial activity against Escherichia coli ATCC 11775 after 24 hrs by microdilution technique; assay type: functional; method in brief: as §2
# Bacillus cereus [11] = assay: Antibacterial activity against Bacillus cereus ATCC 14579 after 24 hrs by microdilution technique; assay type: functional; method in brief: as §2
SMILES,diameter of the inhibition zone (DIZ) (Bacillus cereus [1]),MIC (Candida albicans [2]),"MIC (Staphylococcus aureus [3]; ATCC 12600, 24 h) [µg/mL]",diameter of the inhibition zone (DIZ) (Escherichia coli [4]) [mm],diameter of the inhibition zone (DIZ) (Aspergillus flavus [5]),diameter of the inhibition zone (DIZ) (Staphylococcus aureus [6]),diameter of the inhibition zone (DIZ) (Candida albicans [7]),Activity [8],IC50 [8] [µg/mL],"MIC (Aspergillus flavus [9]; ATCC 11495, 24 h) [µg/mL]","MIC (Escherichia coli [10]; DSM 30083 = JCM 1649, 24 h) [µg/mL]","MIC (Bacillus cereus [11]; ATCC 14579, 24 h) [µg/mL]",MIC (Staphylococcus aureus [3]),diameter of the inhibition zone (DIZ) (Escherichia coli [4]; DSM 30083 = JCM 1649),MIC (Aspergillus flavus [9]),MIC (Escherichia coli [10]; DSM 30083 = JCM 1649),MIC (Bacillus cereus [11]),"MIC (Candida albicans [2]; ATCC 26555, 24 h) [µg/mL]"
N#Cc1c(NN)nc(=S)[nH]c1-c1ccc(F)cc1,12 mm,inactive,16,14,13 mm,15 mm,inactive,Dose-dependent effect,15.24,32,32,64,,,,,,
COc1cc(-c2[nH]c(=S)n3c(C)nnc3c2C#N)cc(OC)c1OC,inactive,inactive,,,inactive,inactive,inactive,Dose-dependent effect,31.15,,,,inactive,inactive,inactive,inactive,inactive,
COc1ccc(/C=N/Nc2nc(=S)[nH]c(-c3ccc(Br)cc3)c2C#N)cc1,16 mm,,32,12,14 mm,18 mm,16 mm,,,32,32,32,,,,,,32
N#Cc1c(-c2ccc(F)cc2)[nH]c(=S)n2nnnc12,15 mm,inactive,16,13,inactive,15 mm,inactive,,,,32,32,,,inactive,,,
N#Cc1c(-c2ccc(Br)cc2)[nH]c(=S)n2nnnc12,13 mm,inactive,16,12,inactive,14 mm,inactive,,,,32,32,,,inactive,,,
N#Cc1c(-c2ccc(F)cc2)[nH]c(=S)n2cnnc12,19 mm,,16,14,19 mm,22 mm,18 mm,,,16,16,16,,,,,,16
Cc1nc2c(C#N)c(-c3ccc(F)cc3)[nH]c(=S)n2n1,5 mm,,128,7,7 mm,7 mm,8 mm,,,256,128,128,,,,,,128
N#Cc1c(-c2ccc(F)cc2)[nH]c(=S)n2c(=S)[nH]nc12,11 mm,,,11,inactive,inactive,12 mm,,,,64,64,inactive,,inactive,,,32
COc1cc(-c2[nH]c(=S)n3nnnc3c2C#N)cc(OC)c1OC,12 mm,inactive,16,12,inactive,14 mm,inactive,,,,32,32,,,inactive,,,
O=C1O[C@H]([C@@H](O)CO)C(O)=C1O [ASCORBIC ACID],,,,,,,,Dose-dependent effect,10,,,,,,,,,
COc1cc(-c2[nH]c(=S)n3ncnc3c2C#N)cc(OC)c1OC,5 mm,,128,6,7 mm,7 mm,8 mm,,,256,128,128,,,,,,128
N#Cc1c(-c2ccc(Br)cc2)[nH]c(=S)n2c(=S)[nH]nc12,10 mm,,,11,inactive,inactive,12 mm,,,,64,64,inactive,,inactive,,,32
COc1cc(-c2[nH]c(=S)nc(N/N=C/c3ccc(F)cc3)c2C#N)cc(OC)c1OC,17 mm,,32,12,15 mm,19 mm,16 mm,,,32,32,32,,,,,,32
N#Cc1c(-c2ccc(Br)cc2)[nH]c(=S)n2c(=O)[nH]nc12,inactive,inactive,64,,inactive,11 mm,inactive,,,,,,,inactive,inactive,inactive,inactive,
N#Cc1c(-c2ccc(Br)cc2)[nH]c(=S)n2ncnc12,5 mm,,128,7,7 mm,6 mm,8 mm,,,256,128,128,,,,,,128
Cc1nc2c(C#N)c(-c3ccc(Br)cc3)[nH]c(=S)n2n1,6 mm,,128,6,7 mm,7 mm,8 mm,,,256,128,128,,,,,,128
